The source of these data is publication PMC2726660 (Archives of biochemistry and biophysics, 2009).

Like-named read-outs stand apart in the source and are kept apart here.

The term IC50 denotes the concentration at which inhibition is half-maximal.

The subject of experiment [1] is MCF-7 human breast carcinoma cells. As to the kind of experiment: Growth of human breast carcinoma MCF-7 cells. The format is cell-based. As to conditions: for IC50: read-out: Inhibition of cell growth IC50 (μM) ± S. D., MCF-7 cells, 48 h, sulforhodamine B. An outline of the steps: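 MCF-7 cells from the NCI drug screening group, grown in RPMI with 10% heat-treated fetal bovine serum. About 5,000 cells per well seeded, adhered overnight, then exposed to test compound for 48 h at 37 °C in humidified 5% CO2; final DMSO 0.5% (v/v). Growth read as cellular protein by sulforhodamine B staining. IC50 is 50% growth inhibition.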

The test system of experiment [2] is purified bovine brain tubulin. As to the kind of experiment: Electron microscopy of polymer morphology. The format is biochemical. The following applies: 10 μM compound, 10 μM tubulin, 0.75 M glutamate, 30 min at 30 °C. An outline of the steps:
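Purified bovine brain tubulin with microtubule-associated proteins removed, at 10 μM, in 0.75 M monosodium glutamate (stock pH 6.6), 10 μM GTP and 4% DMSO. Test compound at 10 μM, with a no-addition control. After 30 min at 30 °C, aliquots were put on carbon-coated Formvar copper grids and stained with 5-10 drops of 1% uranyl acetate. Excess stain was wicked off and grids examined by TEM.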

For experiment [3] the following is noted: cited from earlier work.
Experiment [4] has as its system purified bovine brain tubulin. As to the kind of experiment: Centrifugal assay for spiral formation. It is filed as biochemical. As to conditions: threshold EC50 < 100 μM. An outline of the steps:
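Purified bovine brain tubulin (MAP-free) at 10 μM in 0.75 M monosodium glutamate (stock pH 6.6), 10 μM GTP, 4% (v/v) DMSO as compound solvent. Incubated 20 min at 30 °C, then centrifuged 15 min at room temperature (about 20 °C). Lowry protein measured in supernatant and in uncentrifuged mixture. EC50 is the concentration removing 50% of tubulin from the supernatant versus no-compound reactions.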

Experiment [5] relates to purified bovine brain tubulin. As to the kind of experiment: Turbidimetric tubulin assembly assay in glutamate. The format is biochemical.
In experiment [6] the test system is tubulin. The following applies: cited from earlier work.
Experiment [7] deals with tubulin. As to the kind of experiment: Binding of radiolabeled colchicine to tubulin. The arrangement: species or system bovine.
In experiment [8] the test system is cultured cells. As to the kind of experiment: Microtubule bundle formation in cultured cells. It is filed as cell-based. As to conditions: synthetic compound.
Experiment [9] concerns tubulin. The experiment can be described thus: Binding of [3H]vinblastine to tubulin. As to conditions: authors' attempt to reproduce ref 3.
Experiment [10] relates to preformed microtubules. As to the kind of experiment: Binding of radiolabeled paclitaxel to preformed microtubules. As to conditions: unpublished data.

Turning to `CC12CCCn3ccc(c31)-c1ccccc1NC(=O)CC2` (stereo not shown) [Compound 5], the IC50 in experiment [1] worked out at 3.8 ± 1 µM.
In the case of `CC[C@]1(O)C[C@@H]2CN(CCc3c([nH]c4ccccc34)[C@@](C(=O)OC)(c3cc4c(cc3OC)N(C)[C@H]3[C@@](O)(C(=O)OC)[C@H](OC(C)=O)[C@]5(CC)C=CCN6CC[C@]43[C@@H]65)C2)C1` [vinblastine], the “morphology of polymer formed in glutamate with 10 μM GTP” value in experiment [2] is reported as “typical tight spirals”.
For (+)-rhazinilam, the “activity of the enantiomer, in words” value in experiment [3] is “inactive”.
For the compound (±)-rhazinilam, the “activity in the tubulin-based (spiralization) assay, in words” value in experiment [4] is recorded as “approximately half as active as (−)-rhazinilam”. In addition, the IC50 in experiment [1] stood at 1.8 ± 0.7 µM. The “activity in the cell-based (MCF-7) assay, in words” value in [1] (threshold IC50 < 10 μM) is listed as “approximately half as active as (−)-rhazinilam”.
Consider (−)-rhazinilam, for which the “disassembly of polymer at 0 °C” value in experiment [5] (20 μM compound + 0.4 mM GTP, 0.75 M glutamate (Fig. 5, curve 4)) was “little disassembly”; in [5] (20 μM compound, no GTP, 0.75 M glutamate (Fig. 5, curve 2)), “disassembled slowly in the cold”. Moreover, in experiment [5] (0.8 M glutamate, 0.4 mM GTP, 10 μM tubulin (Fig. 2, curve 4)), the “concentration at end of the inhibitory effect on tubulin assembly” value came to 3 µM. Moreover, the “concentration at onset of spiral induction” value in experiment [5] (0.8 M glutamate, 0.4 mM GTP, 10 μM tubulin (Fig. 2, curve 5)) is 4 µM. For the same compound, the figures for the “inhibition of the binding of [3H]vinblastine to tubulin” value in experiment [6] and in [9] were “inhibited the binding” and “unable to reproduce this result”, respectively. Moreover, the “inhibition of the binding of radiolabeled colchicine to tubulin” value in [7] was “no inhibitory effect”. The half-maximal inhibitory concentration (IC50) in [1] is 0.97 ± 0.3 µM. Besides, the “effect on microtubules in cultured cells” value in experiment [8] was “formation of extensive bundled microtubules”. Besides, the “inhibition of the binding of radiolabeled paclitaxel to preformed microtubules” value in [10] was “no inhibitory effect”.
